# Results: PubChem BioAssay
# Unmarked numbers belong to inactive results. Inconclusive results are not listed. Calls of active or inactive are those of the source.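 How the source made its calls, unless noted: active means inhibition over a set limit, the all-compound mean plus 3 SD, in both replicate runs; inconclusive means over that limit in just one replicate run; inactive means at or under that limit in both runs.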
# How the values were obtained:
# [1] = OD615 S. cerevisiae growth inhibition, permissive medium, pilot counter-assay, permissive growth control for S. cerevisiae lifespan shortening project (AID 705;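 active means growth inhibition above 25% in both replicates, a cutoff set 3 SD above the mean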); settings: OD615, 24 h, at 10 µM, stronger effect = higher value
# How it was run: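 System: Engineered DeaD yeast | Buffer or medium: SC raffinose/galactose permissive medium | Doses: 10 µM single dose, 0.25% DMSO | Times: 24 h exposure, 30 °C | Measured by: OD615 turbidity read | Read-out: Yeast growth inhibition indicated by reduced 24 h OD615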
# [2] = Restrictive medium S. cerevisiae growth inhibition, OD615, pilot screen of yeast lifespan reduction project, restrictive growth control (AID 706;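 active means growth inhibition above a set limit, 3 SD over mean compound inhibition, in both replicates, cut at about 43% in these data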;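 further: modified DeaD lifespan yeast strain shifted to restrictive glucose medium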); settings: OD615, 48 h, at 10 µM, stronger effect = higher value
# How it was run: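 Assay system: engineered S. cerevisiae DeaD strain; Buffer or medium: CSMM-D glucose medium; Dosing: 10 µM compound, 0.25% DMSO; Times: cell pre-growth 4 h, compound exposure 48 h, 30 °C; Detection: absorbance (optical density) measured at 615 nm.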
# [3] = viability gain of MRP-1-high H69AR cells under doxorubicin, pilot screen, MRP-1 activator project, CellTiter-Glo, duplicate (AID 807;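 active means viability increase at or above a cutoff of the median across tested compounds plus 3 SD, cut at about 8.5% in these data, passing the limit was not always enough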;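 further: compound pretreatment 18-22 h then 72 h combined with doxorubicin; 0% = doxorubicin alone and 100% = vehicle without doxorubicin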); settings: H69AR viability with doxorubicin, CellTiter-Glo luminescence; at 10 µM; stronger effect = higher value
# [4] = growth suppression of beta-catenin knockout HCT116, pilot screen, human colon tumor cells (AID 823;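 active means cell viability at or below a set limit in both duplicate runs, the limit being the all-compound median minus 4 SD, cut at about 23% in these data, passing the limit was not always enough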;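 further: 0% = wells killed by 20 µM Hyamine and 100% = untreated DMSO cell wells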); settings: CellTiter-Glo, 60 h, at 10 µM, stronger effect = lower value
# [5] = growth suppression of PTEN-deleted HCT116, pilot screen, cell-based, HCT116 clonal line, CellTiter-Glo (AID 824;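 active means viability at or below 27.92% in each of two runs, the all-compound median minus 4 SD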;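 further: 0% = 20 µM Hyamine control and 100% = vehicle cell control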); settings: 60 h, at 10 µM, stronger effect = lower value
# [6] = inhibitors of the yeast RAM network, pilot screen, dse1pr::URA3 reporter, 5-FOA selection (AID 869);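 further: 0% = DMSO wells with no growth and 100% = 10 µM 1-NA-PP1 with full growth; RAM network block rescues cells from 5-FOA so hits raise OD615 growth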; settings: S. cerevisiae dse1pr::URA3 5-FOA growth, OD615, 2 d; at 10 µM; stronger effect = higher value; strain carries analog-sensitive mutant Cbk1 kinase
# [7] = RAM signaling pathway blockade in yeast – S. cerevisiae, Pdr1DBD-CYC8 efflux-inhibited sensitized strain, primary screen (AID 1298;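 active means RAM network inhibition above 8.4% in each of two replicates, 3 SD over the compound average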;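 further: 0% = DMSO untreated cells without growth and 100% = 10 µM 1-NA-PP1 full growth; higher means more yeast growth rescued from 5-FOA killing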); settings: S. cerevisiae cbk1-as DSE1-URA3 strain, 5-FOA growth OD615, 2 d; at 50 µM; stronger effect = higher value
Structure (SMILES),growth inhibition [1] [%],growth inhibition [2],viability increase [3] [%],viability [4] [%],viability [5] [%],inhibition [6] [%],RAM network inhibition [7] [%]
C=CCSc1nnc2c(n1)OC(c1cccnc1)Nc1ccccc1-2 (configuration not stated),8.11,13.7%,-2.34,95.5,88,1.75,1.38
O=C1c2ccccc2C(Nc2ccc3c(c2)OCCO3)N1c1ccccn1 (configuration not stated),-10.6,-13.5%,-1.97,81.5,85.6,1.86,4.05
CC1CCCCC1NC(=O)c1ccc(CNc2c(N3CCCC3)c(=O)c2=O)cc1 (configuration not stated),-2.63,8.32%,-0.12,96.7,90.8,1.01,0.72
CCOC(=O)c1ccc(S(=O)(=O)N2CCN(CCC#N)CC2)cc1,-7.13,0.63%,1.42,102,99.4,0.195,0.21
Cc1cc(C)nc(SCC(=O)Nc2ccc(S(=O)(=O)Nc3onc(C)c3C)cc2)n1,-5.04,14%,0.95,109,101,0.88,-1.62
N#CCCN1CCN(C(CNS(=O)(=O)c2ccc(Cl)cc2)c2ccccc2)CC1 (configuration not stated),-11.4,-16.5%,-1.72,95.3,94.8,1.9,6.39
CCOC(=O)N1CCN(C(=O)c2oc3ccc(S(=O)(=O)N4CCCCCC4)cc3c2C)CC1,-9.38,-0.595%,-4.29,59.3,71.1,-0.805,1.63
CCOC(=O)COc1cccc2c(=O)n(CC(=O)N3CCc4ccccc43)ccc12,-10.5,-15.5%,-2.89,98.6,90.7,1.25,3.56
COc1ccc(C(=O)Nc2cc(=O)n(C)c(=O)n2C)cc1OC,-0.79,6.3%,-1.84,104,94.2,1.09,-1.14
COc1ccc(C2C(C(=O)NCc3ccccn3)c3cc(OC)c(OC)cc3C(=O)N2C)cc1 (configuration not stated),-3.48,1.16%,-4.5,98,95.9,-0.135,5.92
Cc1ccc(NC(=O)CSC2=C(C#N)C(c3ccc4c(c3)OCO4)C3=C(CCCC3=O)N2)c(C)c1 (configuration not stated),21.3,59.1% (active),-5.27,73.7,72.7,1.4,5.06
CC(C)Cc1cc(-c2ccco2)c(C#N)c(N)n1,-11.4,-17.1%,-4.39,80.9,89.4,3.23,9.01
O=C(COC(=O)C1CCCO1)Nc1cccc(C(F)(F)F)c1 (configuration not stated),-22.8,-15.9%,0,91.8,94.5,1.63,2.45
COc1cc(OC)cc(-c2cc3nc(C)c(CCC(=O)O)c(C)n3n2)c1,0.5,-1.06%,-2.31,96.6,96.6,0.805,1.56
O=C(C1CCCCC1)N1CCN(c2ncccn2)CC1,-3.77,-0.05%,0.21,101,102,1.31,2.41
CC(=O)N(c1ccc(C)cc1)C1C=CS(=O)(=O)C1 (configuration not stated),-8.96,7.8%,-0.41,101,105,0.6,7.21
Cc1ccccc1NC(=O)c1ccc(S(=O)(=O)N(C)C)cc1,-9.3,-2.52%,0.67,102,94,2.17,2.21
Cc1cccnc1NC(=O)c1c(O)c2ccccc2n(C)c1=O,3.49,11.4%,-3.77,92,98,-0.005,-1.38

Structure (SMILES),growth inhibition [1] [%],growth inhibition [2],viability increase [3] [%],viability [4] [%],viability [5] [%],inhibition [6] [%],RAM network inhibition [7] [%]
CCC(Sc1ccc2nnc(-c3cccnc3)n2n1)C(=O)O (configuration not stated),-18.7,-14.8%,-0.8,100,95.8,2.44,6.69
O=C1CCc2cc(S(=O)(=O)N3CCCC3C(=O)N3CCN(c4ccccc4)CC3)ccc2N1 (configuration not stated),-10.3,-12.1%,-3.91,105,85,3.67,4.76
Cc1ccnc(N2C(=O)c3ccccc3C2Nc2cccc(C)c2C)c1 (configuration not stated),-14,-0.8%,0.92,92,87.1,1.32,6.56
O=C1C(C=NCCN2CCOCC2)=C(O)c2ccccc21,-15.9,-26.8%,-1.88,100,92.4,2.4,3.56
COC(=O)c1ccccc1NC(=O)Nc1nnc(N2CCCCC2C)s1 (configuration not stated),-8.82,5.2%,-0.77,64.3,49.8,0.815,1.05
Cc1cnc(N)c2c(=O)oc3ccccc3c12,-0.41,24.5%,-4.45,103,92.8,1.61,1.88
CC(=O)c1c(Nc2ccc3c(c2)OCCO3)oc(C)cc1=O,-21.9,0.47%,-5.39,110,100,0.68,-2.1
Cc1c(N=c2c(=O)c3ccccc3c2=O)c(=O)n(-c2ccccc2)n1C,-15.7,-8.74%,-4.43,95.2,95.3,4.17,3.66
O=C(c1ccco1)N1CCN(S(=O)(=O)c2cccc3nsnc23)CC1,-10.9,-21.4%,-0.16,99,99.7,0.6,5.06
CCCCCC(C)n1[nH]c(=O)c2c(C)cc(C)nc21 (configuration not stated),-6.7,17.6%,-3.27,97.6,96.2,0.47,0.57
CC(c1ccc(Br)cc1)N1CC23C=CC(O2)C(C(=O)O)C3C1=O (configuration not stated),0.305,6.24%,-0.16,102,99.7,1.27,-1.25
NC(=O)c1ccsc1NC(=O)c1cccs1,-5,-5.65%,-2.23,104,92.8,1.59,0.37
Cc1ccc(C)c(C(=O)CSc2n[nH]c(C)n2)c1,0.045,11.3%,-0.91,102,102,1.77,1.5
CCCCNc1cc(=O)n(C)c(=O)[nH]1,-12.2,-4.46%,-0.6,104,96.5,1.55,2.98
CCOC(=O)N1CCN(C(=O)C2CC(c3ccc(F)cc3)=NO2)CC1 (configuration not stated),-5.22,-10.9%,1.33,104,108,0.815,2.2
O=C(O)c1ccc(F)c(S(=O)(=O)Nc2ccccc2)c1,-3.28,-2.19%,1.08,96.2,101,-0.93,-0.06
Cc1ccc(O)c(-c2cc(C(F)(F)C(F)F)[nH]n2)c1,-5.95,-19.7%,-4.24,97.1,87.3,0.725,3.84
Cc1ccccc1C(=O)N1CCC(C(=O)Nc2cccc(F)c2)CC1,-7.2,-1.04%,-0.02,98.1,82.7,1.3,3.22
